From paper PMC4560520 (Drug Design, Development and Therapy, 2015)
Like-named read-outs stand apart in the source and are kept apart here.

Key:
[1] = test system: healthy subjects; experiment: Multiple ascending dose; format: in vivo, human
[2] = test system: healthy subjects; details: cited from earlier work
[3] = cited from earlier work; for t1/2: mean ± SD
[4] = test system: healthy subjects; details: febuxostat multiple 80 mg once-daily doses after a high-fat meal; cited from earlier work
[5] = test system: healthy subjects; experiment: Safety and tolerability evaluation; format: in vivo, human
Method in brief: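 The single-dose part covered 10–600 mg; the multiple-dose part gave 100–800 mg orally once daily for 7 days after an overnight fast, with 8 active subjects per dose group. Adverse events came from a questionnaire or spontaneous reports. Renal toxicity was assessed with a NGAL test.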

[6] = test system: healthy subjects; experiment: Single ascending dose; format: in vivo, human; details: for Change in Cmean,24 of serum uric acid from baseline: Day 1, mean (SD), n=8
Method in brief: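 Healthy volunteers got a single oral dose on day 1, fasted, with placebo on day -1 for baseline and standardized meals. Serial blood was taken on days -1 and 1; aliquots were stored at -70°C. Serum uric acid, xanthine and hypoxanthine were measured by a validated assay. Cmean,24 = noncompartmental AUC0–24/24, as % change from baseline. Urinary Ae = urine volume × concentration.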

[7] = test system: XO enzyme; details: in vitro; ref data on file at LG Life Sciences; cited from earlier work
[8] = test system: dog; details: preclinical studies, no reference given; cited from earlier work
[9] = test system: SUA; details: in vivo study; ref data on file at LG Life Sciences; cited from earlier work
[10] = test system: CYP isoenzymes; details: incubated with CYP isoenzymes; preclinical, no reference given; cited from earlier work
[11] = target: XO (Homo sapiens, UniProt P47989); experiment: PK/PD relationship, Emax model; format: in vivo
Chain of XO (P47989 whole entry): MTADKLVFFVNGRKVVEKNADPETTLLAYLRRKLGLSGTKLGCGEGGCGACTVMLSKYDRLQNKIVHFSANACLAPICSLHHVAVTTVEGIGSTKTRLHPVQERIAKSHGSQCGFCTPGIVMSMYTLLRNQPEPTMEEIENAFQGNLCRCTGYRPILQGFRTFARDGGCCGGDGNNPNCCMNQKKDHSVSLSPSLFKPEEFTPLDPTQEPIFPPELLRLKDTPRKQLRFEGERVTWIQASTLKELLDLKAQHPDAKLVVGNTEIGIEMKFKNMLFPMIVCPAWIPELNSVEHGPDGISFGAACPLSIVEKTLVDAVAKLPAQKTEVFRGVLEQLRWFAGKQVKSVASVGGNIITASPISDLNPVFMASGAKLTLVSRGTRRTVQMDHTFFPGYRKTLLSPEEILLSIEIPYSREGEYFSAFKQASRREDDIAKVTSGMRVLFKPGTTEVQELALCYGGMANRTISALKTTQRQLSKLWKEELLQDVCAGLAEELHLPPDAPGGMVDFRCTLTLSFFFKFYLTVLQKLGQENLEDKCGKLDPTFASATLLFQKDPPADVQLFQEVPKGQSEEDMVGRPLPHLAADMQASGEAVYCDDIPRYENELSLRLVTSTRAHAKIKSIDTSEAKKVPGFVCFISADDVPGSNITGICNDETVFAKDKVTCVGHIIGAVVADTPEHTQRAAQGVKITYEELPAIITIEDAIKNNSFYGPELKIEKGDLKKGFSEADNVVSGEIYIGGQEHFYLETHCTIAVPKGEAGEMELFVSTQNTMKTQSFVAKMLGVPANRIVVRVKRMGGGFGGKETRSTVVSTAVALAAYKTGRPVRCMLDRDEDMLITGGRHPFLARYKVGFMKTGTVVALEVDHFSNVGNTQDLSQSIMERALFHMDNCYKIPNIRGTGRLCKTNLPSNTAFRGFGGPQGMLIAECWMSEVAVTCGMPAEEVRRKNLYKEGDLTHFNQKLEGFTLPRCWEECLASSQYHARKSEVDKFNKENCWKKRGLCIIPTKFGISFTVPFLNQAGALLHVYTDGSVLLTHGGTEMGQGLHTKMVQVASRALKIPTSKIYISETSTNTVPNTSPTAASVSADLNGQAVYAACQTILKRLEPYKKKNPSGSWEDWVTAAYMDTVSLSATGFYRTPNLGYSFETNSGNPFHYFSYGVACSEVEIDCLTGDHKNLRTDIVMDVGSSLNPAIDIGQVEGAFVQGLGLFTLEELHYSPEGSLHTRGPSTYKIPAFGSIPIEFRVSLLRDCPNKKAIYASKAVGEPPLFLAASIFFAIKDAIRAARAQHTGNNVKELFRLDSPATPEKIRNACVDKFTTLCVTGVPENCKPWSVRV

[12] = test system: liver microsome; details: in vitro liver microsome study; preclinical, no reference given; cited from earlier work
[13] = test system: rat; details: preclinical studies, no reference given; cited from earlier work
[14] = SAD study incl. food effect: pharmacokinetics of LC350189 in plasma and urine; format: in vivo, human
[15] = 200 mg, fed (high-fat diet) vs fasting

Structure (SMILES): Cc1nc(-c2ccc(OCC(C)C)c(C#N)c2)sc1C(=O)O [Febuxostat, febuxostat]
- Maximum percentage decrease from baseline in Cmean,24 for SUA ([1]; febuxostat group (80 mg once daily for 7 days)): 58.8%
- Maximum percentage decrease from baseline in Cmean,24 ([2]; febuxostat 40 mg dose group): ~ 40%
- Maximum percentage decrease from baseline in Cmean,24 ([2]; febuxostat 90 mg dose group): 60%
- Inhibition of the enzyme (XO), Emax ([2]; febuxostat): 81.4%
- Allergic reaction, subjects ([2]; previous febuxostat multiple-dose study): six out of 118 subjects
- t1/2 ([3]; febuxostat 40 mg): 10.3 ± 7.4 h
- t1/2 ([3]; febuxostat 70 mg): 12.5 ± 7.7 h
- Tmax ([3]; febuxostat): ~ 1 hour
- Change by food in the percentage decrease in SUA concentration [4]: no clinically significant change
- Change of AUC by food [4]: slight decrease

Structure (SMILES): CC(C)n1cc(C#N)c2cc(-n3cc(C(=O)O)cn3)ccc21 [LC350189]
- Allergic reaction ([5]; SAD and MAD): no allergic reaction
- Renal toxicity according to the NGAL test ([5]; SAD and MAD): no signals of renal toxicity
- Tolerability ([5]; single and multiple oral administrations, dose range 10–800 mg): well tolerated
- Change in Cmean,24 of serum uric acid from baseline ([6]; SAD single oral 200 mg, fasting): −22.9%
- Change in Cmean,24 of serum uric acid from baseline ([6]; SAD single oral 600 mg, fasted): −31.7%
- Increase of Cmean,24 of xanthine ([6]; after a single dose): two- to seven-fold
- Inhibition of XO enzyme activity [7]: comparable to febuxostat
- Change in Cmean,24 of serum uric acid from baseline ([1]; MAD 800 mg once daily for 7 days, fasted, Day 7, mean (SD), n=6): −91.2%
- Amount of uric acid excreted in the urine relative to baseline ([1]; after multiple administrations): one-third to one-tenth of the baseline level
- Maximum percentage decrease from baseline in Cmean,24 for SUA ([1]; after multiple administrations of LC350189): 91.2%
- Increase of Cmean,24 of xanthine ([1]; after multiple administrations, day 7): three-to eight-fold
- Dose up to which no significant toxicity was found [8]: 200 mg/kg
- Reduction of SUA [9]: sufficiently reduced SUA
- Metabolic stability [10]: metabolically stable
- Emax (maximum percentage decrease in Cmean,24 of SUA) ([11]; Emax model, day 7, MAD, 95% CI 94.8%–105.4%): 100.1%
- Inhibition of XO activity ([11]; multiple doses at 100 mg, AUC at steady state close to EAUC50): ~50%
- Emax ([11]; read-out: Inhibition of XO based on the Emax model): ~100%
- Metabolic stability [12]: metabolically stable
- Dose up to which no significant toxicity was found [13]: 12.5 mg/kg
- Geometric mean ratio (90% CI) of AUClast with and without food ([14]; 200 mg single dose): 0.973 (0.837–1.131)
- Geometric mean ratio (90% CI) of Cmax, fed vs fasting ([14]; 200 mg single dose): 0.624 (0.485–0.802)
- Decrease of Cmax by food [14, 15]: 38%
- Delay of absorption by food [14, 15]: ~ 2 hours
- Time up to which plasma concentrations were detected ([14]; SAD low-dose groups (10 mg, 25 mg, 50 mg), LLOQ 5 ng/mL): up to 48 hours
- half-life ([14]; male, human, plasma, oral, t1/2, overall, approximate): ~10 h
